According to PubChem BioAssay AID624398 (The Scripps Research Institute Molecular Screening Center, 2012):
Calls of active or inactive are those of the source.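 How the source made its calls: active means estrogen-induced reporter signal reduced by at least 20%; inactive means reduction of reporter signal under 20%.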

System: BG1Luc4E2 ERE-luciferase, estradiol-induced, luminescence, 24 h
Test: inhibitors of ER-driven luciferase reporter, late-stage follow-up, counter-screen for AHR activator project, BG1Luc4E2 ovarian carcinoma cells, luminescence, set 2 (AID 624398)
Conditions: not given
Procedure, shortened: (§1)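 Material: 2xERE luciferase reporter; buffer or medium: charcoal-stripped serum medium after 5-day estrogen depletion; also added: 1 nM estradiol; times: 24 h exposure at 37 °C; technique: luciferase luminescence measured after cell lysis; replicates: triplicate wells for the 10 µM dose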
Molecule `Cc1ccc(-c2cc(-c3ccc(F)cc3)n[nH]2)c(O)c1` has an IC50 of 20 µM.
Molecule `Cc1ccc(-c2cc(-c3ccc(Cl)cc3)n[nH]2)c(O)c1` has an IC50 of 30 µM.

System: not listed separately
Test: as above
Conditions: BG1Luc4E2 ERE-luciferase, estradiol-induced, luminescence, 24 h; at 10 µM; stronger effect = higher value
Procedure, shortened: as §1
In the case of `Cc1cc(Br)cc(C)c1Nc1ccnc(Nc2ccc(C#N)cc2)n1`, the inhibition is reported as 92.9%.
With `COc1ccc(Cl)cc1NC(=O)c1ccc(C(=O)Nc2cc(Cl)ccc2OC)nc1` the inhibition was 79.6%.
In the case of `Nc1nc(Cl)cc(Nc2ccccc2F)n1`, the inhibition is reported as 8% (inactive).
For `CN(Cc1cc(-c2cccs2)n[nH]1)Cc1coc2ccccc2c1=O`, the inhibition was -31.1% (inactive).
In the case of `CCOC(=O)c1c(C)nn(-c2cc(Cl)ccc2Cl)c1C`, the inhibition is reported as 29%.
In the case of `Cc1ccnc(NC(=O)CSc2nc3ccccc3s2)c1`, the inhibition is reported as 16.1% (inactive).
For `COc1ccc(Nc2cc(Cl)nc(N)n2)cc1OC`, the inhibition was -18.4% (inactive).
In the case of `CCOc1ccccc1NC(=O)c1ccc(C(=O)Nc2ccccc2OCC)nc1`, the inhibition is reported as -45.6% (inactive).
In the case of `Nc1nc(Cl)cc(Nc2ccc(Oc3ccccc3)cc2)n1`, the inhibition is reported as -6.3% (inactive).
With `Cc1csc(SCC(=O)Nc2ccccn2)n1` the inhibition was 12.2% (inactive).
In the case of `COc1ccc(-c2cc(-c3ccc(C)cc3O)[nH]n2)cc1`, the inhibition is reported as 40.9%.
In the case of `COc1ccc(Nc2cc(Cl)nc(N)n2)cc1`, the inhibition is reported as -52.4% (inactive).
For `O=C(CSc1nc(-c2ccc(F)cc2)cs1)Nc1ccccn1`, the inhibition was -26.7% (inactive).
For `Cc1cccc(C)c1NC(=O)c1ccc(C(=O)Nc2c(C)cccc2C)nc1`, the inhibition was -12.6% (inactive).
Work on `O=C(CSc1nc2ccccc2s1)Nc1ccc(Cl)cn1` yielded an inhibition of 38.8%.
For `Cc1cccc(NC(=O)c2cc(-c3ccc(C)cc3O)n[nH]2)c1`, the inhibition was -95.6% (inactive).
`Cc1ccc(O)c(-c2cc(-c3ccccc3Cl)[nH]n2)c1` showed an inhibition of 66.3%.
For `Cc1cc(Nc2ccc(F)cc2)nc(N)n1`, the inhibition was 15.8% (inactive).
With `COc1ccc(NC(=O)c2ccc(C(=O)Nc3ccc(OC)cc3OC)nc2)c(OC)c1` the inhibition was 19.4% (inactive).
For `COc1ccc(O)c(-c2cc(-c3cccs3)[nH]n2)c1`, the inhibition was 43.1%.
Work on `Cc1ccc(NC(=O)c2ccc(C(=O)Nc3ccc(C)cc3C)nc2)c(C)c1` yielded an inhibition of 33.6%.
Molecule `O=C(CSc1nc2ccccc2s1)Nc1ccccn1` has an inhibition of 79%.
